Source: PubChem BioAssay
Hsp70 activator: switches on Hsp70 transcription | HeLa Hsp70 promoter luciferase reporter, luminescence; scaled: vehicle 0, proteasome-inhibitor control 100% | hit rate 0.04% among 200,000 | activation, % at 10 µM | AID 1203;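 active means activation above the mean across all tested compounds plus 3 SD, cutoff set per campaign, cut at about 5.5% in these data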;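 further: 100% = MG132 at 30 µM as the positive control and 0% = DMSO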
Wee1 stabilizer: human Wee1 degradation inhibition, primary screen; P30291; HeLa Luc-Wee1K328M stability, luciferase luminescence; 100% = proteasome inhibitor MG132 effect; reporter increase, % at 5 µM; hit rate 1.2% among 220,000;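 active means activation above the mean of all tested compounds plus 3 SD, set per screening run, cut at about 8.8% in these data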;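 further: cells exposed to compound for 20 h before luminescence read; 0% = DMSO alone and 100% = MG132 at 30 µM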
Pf gamet viab: inhibitors of late stage P. falciparum gametocyte viability; P. falciparum stage V gametocytes, ATP luminescence, 24 h; inhibition, % at 10.9 µM; hit rate 0.065% among 150,000; AID 743093;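 active means inhibition above the mean plus 3 SD of compounds within the control limits, set per campaign, cut at about 38% in these data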;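 further: 0% = DMSO wells and 100% = medium only without gametocytes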
MDM2 E3 inh: blocks human Mdm2 ubiquitin ligase activity | cell-based MDM2 ubiquitination luciferase reporter, 2 h; 0 = plate control, 100 = twice control, blank-subtracted | signal enhancement, % at 5 µM | hit rate 0.11% among 210,000;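 active means signal enhancement of 30% or more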;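 further: luminescence tracks abundance of the self-degrading MDM2-luciferase fusion protein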
Target sequence (Q00987 whole entry, looked up, the tested form may be a part): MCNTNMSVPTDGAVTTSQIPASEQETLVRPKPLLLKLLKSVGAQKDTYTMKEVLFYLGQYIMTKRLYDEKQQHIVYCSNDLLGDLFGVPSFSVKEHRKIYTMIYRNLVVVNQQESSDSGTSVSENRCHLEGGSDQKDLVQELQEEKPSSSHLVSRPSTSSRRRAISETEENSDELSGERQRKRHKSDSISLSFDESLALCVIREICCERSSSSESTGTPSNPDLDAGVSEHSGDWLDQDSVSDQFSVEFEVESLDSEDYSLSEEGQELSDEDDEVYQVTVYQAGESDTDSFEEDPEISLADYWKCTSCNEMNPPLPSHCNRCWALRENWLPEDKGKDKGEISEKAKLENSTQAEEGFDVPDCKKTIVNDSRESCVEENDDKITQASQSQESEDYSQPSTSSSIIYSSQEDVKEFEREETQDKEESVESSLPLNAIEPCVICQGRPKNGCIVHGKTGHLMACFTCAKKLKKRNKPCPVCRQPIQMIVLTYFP
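system = mammalian cells stably expressing self-ubiquitinating, self-degrading MDM2 E3–luciferase fusion | quantity = 2000 cells per well seeded | incubation = 4 h cell settling then 2 h compound exposure, 37 °C | signal = SteadyLite luminescence, 15 min reagent step | benchmarks = plate control and blank wells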
Calpain2 inh: calpain II (pig) inhibition. purified calpain II, fluorogenic peptide substrate, 30 min. inhibition, % at 16 µM. hit rate 0.37% among 220,000. AID 1236;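 active means inhibition above about 50%, limit read from the data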
Starred values were filed as active, the others as inactive; . = no result given; ! = not active in a repeat. In the library only some 1.5% were active in any assay of this set; here they are far more common.

SMILES	Hsp70 activator	Wee1 stabilizer	Pf gamet viab	MDM2 E3 inh	Calpain2 inh
Cc1nc2c(oc3ccc(Cl)cc32)c(=O)[nH]1	.	1.1	12.5	-9.4	16.6
CN(C)CCNC(=O)CNC(=S)N(Cc1ccccc1)Cc1cccnc1	-0.3	-1.7	.	.	9.9
N/C(=N\OC(=O)Cc1ccc(Cl)cc1)c1ccncc1	-0.3	8.9*	20.6	-2.1	-11.5
COc1cccc(NC(=O)CN(C)CC(=O)Nc2ccc(Br)cc2)c1	-0.1	0.6	-29.6	-0.8	-15.4
COc1cc(-c2nc(N)n[nH]2)cc(OC)c1OC	-0.6	9.6*	14.3	-1.0	3.4
CCS(=O)(=O)N1CCC(C(=O)NCCCOC)CC1	0.0	10.2*	.	-0.9	10.0
O=C(OCCN1C(=O)c2ccccc2C1=O)c1ccc(S(=O)(=O)N2CCCCCC2)cc1	-0.1	-1.4	.	0.2	68.4*
COc1ccc(-c2cc3ccc(OC(C)C(=O)O)cc3oc2=O)cc1 (stereo not given)	.	.	4.4	.	.
CC(NCc1ccc(S(N)(=O)=O)cc1)C(=O)N1c2ccccc2CC1C (stereo not given)	.	-0.4	-16.4	.	-3.1
CCCCCCN1C=CC(=C/C=C(\C#N)C(=O)OCC)C=C1	-0.6	-1.3	.	-1.6	28.3
CC(NC(=O)c1c(Cl)cnn1C)C1CCCO1 (stereo not given)	.	8.1	-6.5	-8.4	-13.8
Nc1cc(-c2ccccc2)ccc1O	0.4	10.1*!	-44.1	-8.8	-20.9
O=C(N/N=C/C=C/c1ccc(Br)cc1)C(O)c1ccccc1 (stereo not given)	-0.3	11.1*	2.8	-9.9	-1.1
CC(C)Sc1nc(SCC(=O)NCc2ccco2)c2c3c(sc2n1)COC(C)(C)C3	0.0	9.8*	.	-20.4	-23.4
O=C(CNC(=O)c1ccccc1F)OC(C(=O)Nc1cc(C(F)(F)F)ccc1Cl)c1ccccc1 (stereo not given)	-0.4	-1.1	-1.9	-2.2	61.2*
CC(=O)C[C@@H](O)CC(=O)[C@@H]1OC(=O)CCCCCCc2ccccc21	.	.	1.3	.	.
COc1ccc(O)c(/C=N/n2c(-c3ccco3)csc2=Nc2cccnc2)c1	0.0	-0.5	53.0*	-4.1	9.6
Cc1ccc2nc(N/C(=N/S(=O)(=O)c3ccc(F)cc3F)c3ccccc3)sc2c1	-0.3	9.0*	14.1	-1.5	-37.5
Cc1cc(=O)n2[nH]c(Nc3cccc(Cl)c3)nc2n1	.	.	2.2	.	.
O=C(c1ccc(Oc2ccccc2)cc1)c1nc2c(n1O)CCCC2	-0.5	-2.3	.	-16.1	75.3*
CCNC(=O)N1C(=O)C2(OCCO2)c2ccccc21	0.0	-2.3	.	-5.7	7.7
Cc1nn(-c2ccccc2)c(Cl)c1/C=C1\SC(=S)N(C)C1=O	-0.5	14.9*	.	6.3	12.3
CC(C)NS(=O)(=O)c1ccc(CCC(=O)N2CCC(C(N)=O)CC2)cc1	0.2	-1.9	12.6	6.7	-35.3
COc1ccc(OC)c(C(c2nnnn2C2CCCC2)N2CCN(c3ccccc3F)CC2)c1 (stereo not given)	0.1	-2.9	-17.6	-2.3	51.1*
CN1CCC/C1=C/C=C1\SC(=S)NC1=O	-0.4	1.7	-21.9	.	59.7*
SMILES	Hsp70 activator	Wee1 stabilizer	Pf gamet viab	MDM2 E3 inh	Calpain2 inh
c1cnc2c(OCc3nc4ccccc4[nH]3)cccc2c1	0.0	1.8	-2.6	-47.1	56.2*
c1ccc(Oc2cccc(Oc3ccccc3)n2)cc1	.	.	16.9	.	.
O=C(Nc1ccc(F)cc1)C(=O)c1c(O)[nH]c2ccc([N+](=O)[O-])cc12	.	2.6	.	-14.0	56.8*
Cc1cccc(N(C)c2ncnc3onc(-c4ccc(F)cc4)c23)c1C	.	.	-9.4	.	.
COC(=O)[C@@]12CCCN1[C@H](c1ccc(-c3ccc(C(C)=O)cc3)c(OC)c1)[C@H]1C(=O)N(C)C(=O)[C@H]12	.	.	1.1	.	.
COc1ccc(Br)cc1CN1CCCCCC1	.	.	-8.5	.	.
COc1ccccc1-c1nnc(SCC(=O)NCc2c(C)c(Cl)cc(C(C)C)c2O)o1	-0.2	0.1	-9.1	-12.2	50.7*
O=C(c1ccccc1)N1CCN(c2ccc([N+](=O)[O-])c(NCC3CCCO3)c2)CC1 (stereo not given)	-0.1	10.7*	12.2	-16.3	-4.5
O=C(NCc1ccc(F)cc1)C1CCC(=O)N1C1CCCCC1 (stereo not given)	-0.5	10.4*	.	-9.7	-18.4
CSc1ncc(Cl)c(C(=O)Nc2ccccc2Cl)n1	-0.2	3.7	-18.0	-8.0	-19.3
Cc1nn(C(=O)N(C)C)c(C)c1CN1C(=O)c2ccccc2C1=O	.	.	-1.0	.	.
Cc1ccccc1N(CC(=O)NC1CCCC1)C(=O)C1(C)CC(=O)N=C2C=CC=CN21 (stereo not given)	0.1	-2.1	.	.	-229.9
CCCCn1c(SCC(=O)Nc2cccc(C)n2)nnc1-c1ccco1	-0.2	9.1*	.	-9.8	-13.6
O=C(COC(=O)C12CC3CC(CC(C3)C1)C2)Nc1ccc(OC(F)F)cc1	-0.4	0.6	0.1	-1.9	43.7
CC1CC(C)CN(C(=O)C(C)N(C)CC(=O)Nc2ccccc2Cl)C1 (stereo not given)	-0.1	-0.3	-30.2	-16.0	-4.5
CCCCCCCCCC(=O)N1c2ccccc2NC(=O)C1CC(=O)Nc1ccc(C(=O)O)cc1 (stereo not given)	.	2.1	11.9	-56.5	53.2*
Cc1ccc(NC(=O)N2C(=O)C3(OCCO3)c3ccccc32)cc1	1.2	20.9*	-11.9	1.7	-18.8
CC(NC(=O)C1CCN(S(=O)(=O)N2CCC3(CC2)OCCO3)CC1)c1ccccc1 (stereo not given)	-0.4	10.7*	8.6	-3.7	11.6
Cc1ccc2nc(CSc3nnc(-c4ccncc4)n3C)cc(=O)n2c1	-0.2	-0.5	24.6	-12.5	-39.7
COc1ccc(CNc2ccc([N+](=O)[O-])cc2C)cc1	.	1.6	-7.1	.	82.4*
COC(=O)/C=C/c1cc(F)ccc1S(=O)(=O)NC(C)(C)C	.	.	18.2	.	.
CCOC(=O)C1(CCc2ccccc2)CCN(C(=O)c2cccc(C)n2)CC1	-0.2	10.7*	.	-2.3	13.7
Cc1ccc2[nH]c3c(c2c1)CCN(C)C3	.	.	-23.9	.	.
CCOc1ccc(NS(=O)(=O)c2ccc(NC(=S)NC(=O)CC(C)C)cc2)cc1	-0.3	4.1	-39.3	-19.8	52.1*
COc1ccc(/C=C/C(=O)c2cc(F)ccc2OC(=O)c2ccccc2)cc1OC	5.3	-0.6	.	.	.
SMILES	Hsp70 activator	Wee1 stabilizer	Pf gamet viab	MDM2 E3 inh	Calpain2 inh
OCC[C@@H]1C[C@H](O)[C@@H](O)[C@]2(CCc3ccccc3O2)O1	.	.	-2.1	.	.
O=C(/C=C/c1ccccc1)C1C(=O)c2ccccc2C1=O	0.0	10.1*	.	-66.2	5.3
CC1=C(C(=O)OCC(C)C)[C@]23C(=O)c4ccccc4[C@@]2(O1)OC(N)=C3C#N	-0.2	0.8	.	9.2	26.1
CSc1ccc(/C=C/C(=O)c2ccc(O)cc2)cc1	0.0	-0.4	17.2	-15.1	9.9
CC(C)=CC(=O)NCCc1ccccc1	-0.2	10.0*	.	-36.5	-25.4
CNc1ncc(C(=O)c2ccc(Cl)cc2)s1	0.5	9.6*	.	-30.1	28.1
COc1ccccc1-c1nnc(SCC(=O)Nc2c(Cl)cccc2Cl)o1	-0.2	-4.6	-27.0	-0.1	-4.2
